# Data taken from article PMC8901509 (Clinical Drug Investigation, 2021).
# Read-outs that look alike come from different tables or passages of the source.
# Tests used:
# [1] = system: glycine transporter-1 (GlyT1); conditions: rat; dose-dependent; cited from earlier work
# [2] = multiple oral doses of itraconazole; cited from earlier work
# [3] = cited from earlier work
# [4] = Study 2: metabolite radioprofiling in plasma, urine and feces; format: in vivo, human
# Method in brief: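 Single oral 25 mg [14C]-labelled solution to healthy males. Plasma (to 168 h), urine and daily feces profiled by HPLC radiochromatography with fractionation and solid scintillation counting. Identification by LC/MS with accurate mass, positive and negative ion CID MS/MS; tentative unless matched to an authentic standard. Peaks < 20 cpm height below quantitation limit.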
# [5] = system: glycine transporter-1 (GlyT1); conditions: human; dose-dependent; cited from earlier work
# [6] = Study 2: safety and tolerability; format: in vivo, human
# Method in brief: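 Healthy males, sitting, given a single oral 25 mg dose of [14C]-labelled plus unlabelled drug as a solution after an overnight fast. Safety from physical examination (AEs), safety laboratory parameters, 12-lead ECG and vital signs (pulse rate, blood pressure). Investigators graded severity and drug relatedness.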
# [7] = format: in vivo, human; conditions: gMean dose-normalized maximum plasma concentration
# Method in brief: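 Healthy males, overnight fast (≥ 10 h); single oral 25 mg film-coated tablet with water, fasted ≥ 4.5 h; at 4 h, 15-min IV infusion of 30 µg (3 µg [14C]-labelled, 0.011 MBq, plus 27 µg unlabelled). Plasma sampled −2 to 168 h (unlabelled) or 3–168 h (labelled), stored ~−20 °C. Unlabelled drug by validated LC/MS, labelled by AMS. Dose-normalized gMean ratio via mixed-effects ANOVA, two-sided 90% CI.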
# [8] = format: in vivo; conditions: human, plasma, po, 25 mg, t½, oral 25 mg solution, gMean (gCV%)
# Method in brief: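 Healthy males, overnight fast (≥ 10 h), sitting; single oral 25 mg dose of [14C]-labelled/unlabelled mixture as 12.5 mL solution (2 mg/mL) with 240 mL water, planned 3.7 MBq; no food ≥ 4 h. Venous blood 5–8 mL per time point; plasma frozen ~−20 °C within 60 min. Cmax, AUC0–tz, AUC0–∞, tmax, t1/2 for parent, three metabolites and total radioactivity.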
# [9] = cited from earlier work; remark: listed apart in the source
# [10] = anticipated therapeutic dose range of 5–25 mg; cited from earlier work
# [11] = Study 1: safety and tolerability; format: in vivo, human
# Method in brief: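 Healthy males given a single oral 25 mg tablet followed 4 h later by a 15-min IV [14C]-microtracer infusion. Medical surveillance for 24 h post-dose. AEs recorded continuously from screening to end-of-trial visit (Days 12–15). Assessment by physical examination, safety laboratory parameters, 12-lead ECG and vital signs (pulse rate, blood pressure).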
smiles,measurement,setting,value
C[C@@H](Oc1ccc(S(C)(=O)=O)cc1C(=O)N1C[C@@H]2C[C@]2(c2cc(C(F)(F)F)on2)C1)C(F)(F)F [BI 425809],levels of glycine in cerebral spinal fluid (CSF),[1],increased
same,gMean ratio of Cmax with co-administration of itraconazole,[2],116.1%
same,Biopharmaceutics Classification System class,[3],Class II
same,permeability,[3],high
same,% of Dose Administrated; % of the radioactive dose,"[4]; Average, feces radioprofiling",< 1%
same,"Plasma (%AUC0-168h), % [14C]; % of total plasma radioactivity","[4]; Average, plasma radioprofiling",41.0%
same,% of total radioactivity in feces,[4]; feces radioprofiling,< 1%
same,levels of glycine in cerebral spinal fluid (CSF),[5],increased
same,"Total with on-treatment adverse events, %",[6]; 6 subjects,83.3%
same,AEs considered severe or drug related by the investigators,[6]; study 2,none
same,"SAEs, AEs leading to discontinuation, AEs of special interest",[6]; study 2,No SAEs
same,tolerability,"[6]; study 2, single 25 mg dose",generally well tolerated
same,"Cmax,norm lower after oral administration versus IV dose",[7],approximately 80%
same,half-life,[8],~50 h
same,"adjusted gMean ratio for AUC0–tz, tablet fasted vs. oral solution fasted",[9]; 25 mg tablet vs 25 mg solution,80.5%
same,"adjusted gMean ratio for Cmax, tablet fasted vs. oral solution fasted",[9]; 25 mg tablet vs 25 mg solution,50.0%
same,"adjusted gMean ratio AUC0–tz, high-fat/high-calorie meal versus 10-h fasted",[9]; 25 mg tablet,125.9%
same,"adjusted gMean ratio Cmax, high-fat/high-calorie meal versus 10-h fasted",[9]; 25 mg tablet,142.1%
same,tolerability,[10],generally well tolerated
same,participants reporting at least one treatment-emergent AE,[11]; of six participants,50.0%
same,intensity of treatment-emergent AEs,[11]; study 1,mild intensity
same,"serious AEs, AEs leading to discontinuation, AEs of special interest",[11]; study 1,no serious AEs reported
same,tolerability,"[11]; study 1, oral 25 mg",generally well tolerated
